Series [1] has as its system Molm-16 xenograft tumor. Particulars: 100 mg/kg weekly dosing; cited from earlier work.
The subject of the next series is other STAT proteins. Particulars: cited from earlier work.
Series [2] has as its target T1, STAT3 protein (Homo sapiens, UniProt P40763). The series is described as follows: Western blotting of STAT3 degradation in Molm-16 cells. The format is cell-based. A general note: Immunoblotting shows a protein as a band on a membrane.
In series [3] the target is STAT3 protein (Mus musculus, UniProt P42227). The series is described as follows: Pharmacodynamics in native mouse spleen tissue. The note with it: single intravenous dose, 25 mg/kg, CD-1 mice. The format is in vivo. The essentials: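 Female CD-1 mice received a single intravenous dose of test compound or vehicle (10% PEG400 + 90% PBS). Mice were euthanized at set time points and spleens harvested. Native spleen lysates were immunoblotted for STAT3.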
STAT3 protein (Mus musculus, UniProt P42227), sequence (P42227 whole entry): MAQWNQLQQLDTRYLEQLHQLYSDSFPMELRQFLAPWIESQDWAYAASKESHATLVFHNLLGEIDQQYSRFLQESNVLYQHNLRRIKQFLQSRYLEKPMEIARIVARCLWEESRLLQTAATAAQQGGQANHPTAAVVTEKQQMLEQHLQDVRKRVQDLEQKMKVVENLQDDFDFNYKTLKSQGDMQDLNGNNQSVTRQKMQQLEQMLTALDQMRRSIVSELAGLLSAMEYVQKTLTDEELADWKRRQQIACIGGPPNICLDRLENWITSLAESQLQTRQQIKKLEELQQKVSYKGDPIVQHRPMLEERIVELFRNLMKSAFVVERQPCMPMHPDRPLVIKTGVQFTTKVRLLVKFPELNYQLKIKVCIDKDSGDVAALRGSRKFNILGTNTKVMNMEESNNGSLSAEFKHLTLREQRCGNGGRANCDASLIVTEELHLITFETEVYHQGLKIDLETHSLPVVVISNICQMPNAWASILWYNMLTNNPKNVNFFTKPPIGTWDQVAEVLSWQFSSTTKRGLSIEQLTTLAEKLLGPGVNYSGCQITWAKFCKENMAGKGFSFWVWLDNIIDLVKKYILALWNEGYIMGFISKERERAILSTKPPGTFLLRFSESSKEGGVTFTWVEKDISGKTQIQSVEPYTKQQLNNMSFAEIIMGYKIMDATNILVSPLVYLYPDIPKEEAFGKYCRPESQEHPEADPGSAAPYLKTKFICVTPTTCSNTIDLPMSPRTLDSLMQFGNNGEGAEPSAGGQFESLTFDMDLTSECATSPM

The target in series [4] is T1, STAT3 protein. The experiment in a line: Pharmacodynamics in Molm-16 xenograft tumor tissue. The format is in vivo, SCID mice. The essentials:
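Molm-16 subcutaneous xenografts were grown in CB.17 SCID mice (3 × 10^6 cells in 5 mg/mL Matrigel). Mice received a single intravenous dose of test compound or vehicle (10% PEG400 + 90% PBS). Animals were euthanized at set time points, including 1 h and 72 h. Tumor lysates were immunoblotted for total STAT3 and pSTAT3Y705.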

The subject of series [5] is STAT1, STAT2, STAT4, STAT5A/B, and STAT6 proteins. The experiment in a line: Western blotting analysis of other STAT proteins in Molm-16 and SU-DHL-1 cells. Particulars: for effect on the levels of any STAT protein: 10 μM, Molm-16 4 h, SU-DHL-1 18 h. In kind it is cell-based. The essentials:
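Molm-16 cells were treated for 4 h and SU-DHL-1 cells for 18 h, with test compound at 0.01–10 μM and control compounds at 10 μM. Cells were lysed and run on SDS–PAGE, then transferred to PVDF and blocked 1 h in 5% blocker in TBST. Blots were probed with primary then secondary antibodies against STAT family members and developed by chemiluminescence.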

For series [6], the system named is Molm-16 xenograft tumor. The experiment in a line: Antitumor efficacy in the Molm-16 xenograft model. In kind it is in vivo, SCID mice. The essentials: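 Molm-16 cells (3 × 10^6) injected subcutaneously in 5 mg/mL Matrigel into CB.17 SCID mice. At an average tumor volume of 150 mm3, mice were randomized and dosed intravenously at 25 or 50 mg/kg three times weekly, or at 50 mg/kg once weekly, for 3 weeks. Vehicle was 10% PEG400 + 90% PBS. Tumors and body weight were measured 2–3 times weekly, with volume = (length × width2)/2.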

Series [7] concerns the target T1, STAT3 protein. The experiment in a line: Western blotting of STAT3 degradation in SU-DHL-1 cells. In kind it is cell-based. The note with it: SU-DHL-1, concentrations up to 10 μM.
The next series concerns SU-DHL-1 cell line. The series is described as follows: Cell growth assay. In kind it is cell-based. Particulars: SU-DHL-1, up to 10 μM.
The subject of another series is Molm-16 cell line. The experiment in a line: Cell growth assay. In kind it is cell-based. The note with it: Molm-16, ratio of IC50.
Setting [8] is: 25 or 50 mg/kg three times per week.

Where two headings read alike, the source gives them in different places. Bounds are passed on as bounds.

T1 sequence (P40763 whole entry): as the sequence (P42227 whole entry) above, with D760E counted along it

As to `NC(=O)CC[C@H](NC(=O)[C@@H]1CC[C@@H]2CCN(C(=O)CCCCCC#Cc3cccc4c3CN(C3CCC(=O)NC3=O)C4=O)C[C@H](NC(=O)c3cc4cc(C(F)(F)P(=O)(O)O)ccc4[nH]3)C(=O)N21)C(=O)NC(c1ccccc1)c1ccccc1` (stereo partly drawn) [SD-36, ((2-(((5S,8S,10aR)-8-(((S)-5-Amino-1-(benzhydrylamino)-1,5-dioxopentan-2-yl)carbamoyl)-3-(8-(2-(2,6-dioxopiperidin-3-yl)-1-oxoisoindolin-4-yl)oct-7-ynoyl)-6-oxodecahydropyrrolo-[1,2-a][1,5]diazocin-5-yl)carbamoyl)-1H-indol-5-yl)-difluoromethyl)phosphonic Acid], the tumor response result with Molm-16 xenograft tumor [1] is “complete tumor regression”. Besides, the “affinity to other STAT proteins tested” value with other STAT proteins is on record as “much weaker affinity”. For the same molecule, the “concentration very effective in reducing the level of STAT3 protein” value on STAT3 protein [2] (Western blot, Molm-16 and SU-DHL-1 cells) is no less than 0.1 µM. On STAT3 protein [3], the “persistence of STAT3 reduction in spleen” value is “more than 48 h” and the “reducing STAT3 protein in native mouse spleen tissue” value is reported as “very effective”. In addition, the “persistence of STAT3 elimination in tumor tissue” value on STAT3 protein [4] (single dose) is greater than 3 days. The “reduction of total STAT3 and pSTAT3^Y705 proteins in xenograft tumor tissue” value at STAT3 protein [4] (single dose 50 mg/kg, after 1 h) is greater than 95%. Further, the “selectivity for degradation of STAT3 over other STAT members” value in series [5] (Molm-16 and SU-DHL-1 cell lines) is listed as greater than 100 fold. Further, in [5] (Molm-16 and SU-DHL-1 cell lines, up to 10 μM), the “effect on STAT1, STAT2, STAT4, STAT5A/B, and STAT6 proteins” value is reported as “little or no effect”. Further, the tumor response result with Molm-16 xenograft tumor [6] (50 mg/kg once weekly for 3 weeks) is given as “very effective in inhibition of tumor growth”. In the series with Molm-16 xenograft tumor [6] (setting [8]), the “duration of dosing after which complete tumor regression was achieved” value came out at 2 weeks and the “persistence of complete tumor regression after termination of the treatment” value was “more than 2 weeks”. The tumor response entry with Molm-16 xenograft tumor [6] (25 or 50 mg/kg three times per week for 3 weeks intravenously) is listed as “complete tumor regression”. For the same molecule, in the series on Molm-16 xenograft tumor [6] (efficacy experiment, Molm-16 xenograft mice), the “weight loss or other signs of toxicity” value was “no weight loss or other signs of toxicity”.

Regarding `CN1C(=O)CCC(N2Cc3c(C#CCCCCCC(=O)N4CC[C@H]5CC[C@@H](C(=O)N[C@@H](CCC(N)=O)C(=O)NC(c6ccccc6)c6ccccc6)N5C(=O)[C@@H](NC(=O)c5cc6cc(C(F)(F)P(=O)(O)O)ccc6[nH]5)C4)cccc3C2=O)C1=O` (stereo partly drawn) [SD-36Me, ((2-(((5S,8S,10aR)-8-(((S)-5-Amino-1-(benzhydrylamino)-1,5-dioxopentan-2-yl)carbamoyl)-3-(8-(2-(1-methyl-2,6-dioxopi-peridin-3-yl)-1-oxoisoindolin-4-yl)oct-7-ynoyl)-6-oxodecahydropyrrolo[1,2-a][1,5]diazocin-5-yl)carbamoyl)-1H-indol-5-yl)difluoromethyl)phosphonic Acid], the “effect on the levels of STAT3 and pSTAT3^Y705” value on STAT3 protein [7] was “no effect”. Besides, the “degradation of total STAT3 and pSTAT3^Y705 proteins” value on STAT3 protein [2] (Molm-16, concentrations up to 10 μM) is reported as “completely ineffective”. Further, the “effect on cell viability” value in the series on SU-DHL-1 cell line was “no effect”. The “times less potent than SD-36 in cell growth inhibition” value with Molm-16 cell line is given as 400 times. Moreover, the “effect on the levels of any STAT protein” value in series [5] is given as “no effect”.

For `CC(=O)N1CC[C@H]2CC[C@@H](C(=O)N[C@@H](CCC(N)=O)C(=O)NC(c3ccccc3)c3ccccc3)N2C(=O)[C@@H](NC(=O)c2cc3cc(C(F)(F)P(=O)(O)O)ccc3[nH]2)C1` [SI-109, ((2-(((5S,8S,10aR)-3-Acetyl-8-(((S)-5-amino-1-(benzhydrylamino)-1,5-dioxopentan-2-yl)carbamoyl)-6-oxodecahydropyrrolo[1,2-a][1,5]diazocin-5-yl)carbamoyl)-1H-indol-5-yl)difluoromethyl)phosphonic Acid], on STAT3 protein [7], the “effect on the levels of STAT3 and pSTAT3^Y705” value is recorded as “no effect”. Besides, on STAT3 protein [2] (Molm-16, 4 h, concentrations up to 1 μM), the “effect on the level of total STAT3 protein” value is “no effect”. Further, the “effect on the level of pSTAT3^Y705 protein” value at STAT3 protein [2] (Molm-16, 4 h, up to / at 1 μM) was “only modestly decreases”. Also, in the series on SU-DHL-1 cell line, the “effect on cell viability” value is reported as “no effect”. In addition, in series [5], the “effect on the levels of any STAT protein” value is “no effect”.

The values are drawn from article PMC8848307 (Journal of medicinal chemistry, 2019).
